Test results taken from article PMC3889329 (Diabetes Therapy, 2013).
Entries after “also recorded” stand apart in the source; their conditions may differ.

Tests used:
Format in all cases: in vivo, human
[1] = system: patients with type 2 diabetes mellitus; test: Weighted mean daily glucose; details: without OGTT; for Mean MDG, mean (least squares) change from baseline to day 8: baseline day −2
Method in brief: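 Eight-point weighted mean daily glucose was calculated as the 24 h glucose AUEC0–24 divided by 24 h. It was measured under standardized meals without OGTT on day −2 (baseline) and day 8, after multiple once-daily oral doses. Change from baseline is given as least squares means. Analysis used the treated set.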

[2] = system: patients with type 2 diabetes mellitus; test: Laboratory electrolyte and lipid measurements; details: normalized to a standard reference range
[3] = system: patients with type 2 diabetes mellitus; test: Urine volume and micturition frequency
Method in brief: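 Urine volume and micturition frequency were recorded under controlled fluid intake, with oral once-daily dosing of test compound or placebo taken with 240 mL water. Dosing was a single dose on day 1, then days 3–9. Placebo was given within each dose group at a 3:1 active:placebo randomization.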

OC[C@H]1O[C@@H](c2ccc(Cl)c(Cc3ccc(O[C@H]4CCOC4)cc3)c2)[C@H](O)[C@@H](O)[C@@H]1O [Empagliflozin]
Mean MDG, mean (least squares) change from baseline to day 8 ([1]; 10 mg qd): -37.0 mg/dL
Mean MDG (SD), Day 8 ([1]; 25 mg qd): 133 (36.2) mg/dL
Mean MDG change from baseline to day 8, difference to placebo ([1]; 25 mg qd): −15.0, p = 0.052 mg/dL
Mean MDG, mean (least squares) change from baseline to day 8 ([1]; 25 mg qd): -28.5 mg/dL
Mean MDG (SD), Day 8 ([1]; 100 mg qd): 154 (17.9) mg/dL
Mean MDG change from baseline to day 8, difference to placebo ([1]; 100 mg qd): −10.6, p = 0.168 mg/dL
Mean MDG, mean (least squares) change from baseline to day 8 ([1]; 100 mg qd): -24.1 mg/dL
Calcium, mean (SD), last value on treatment ([2]; 2.5 mg qd): 2.3 (0.1) mmol/l
HDL-cholesterol, mean (SD), last value on treatment ([2]; 2.5 mg qd): 16 (18) mg/dL
Potassium, mean (SD), last value on treatment ([2]; 2.5 mg qd): 4.2 (0.3) mmol/l
Sodium, mean (SD), last value on treatment ([2]; 2.5 mg qd): 140 (2) mmol/l
Total cholesterol, mean (SD), last value on treatment ([2]; 2.5 mg qd): 175 (11) mg/dL
Triglycerides, mean (SD), last value on treatment ([2]; 2.5 mg qd): 171 (65) mg/dL
HDL-cholesterol, mean (SD), last value on treatment ([2]; 10 mg qd, N = 8): 31 (18) mg/dL
Calcium, mean (SD), last value on treatment ([2]; 10 mg qd): 2.3 (0.1) mmol/l
Potassium, mean (SD), last value on treatment ([2]; 10 mg qd): 4.4 (0.3) mmol/l
Sodium, mean (SD), last value on treatment ([2]; 10 mg qd): 140 (1) mmol/l
Total cholesterol, mean (SD), last value on treatment ([2]; 10 mg qd): 171 (25) mg/dL
Triglycerides, mean (SD), last value on treatment ([2]; 10 mg qd): 114 (42) mg/dL
Calcium, mean (SD), last value on treatment ([2]; 25 mg qd): 2.3 (0.1) mmol/l
HDL-cholesterol, mean (SD), last value on treatment ([2]; 25 mg qd): 41 (17) mg/dL
Potassium, mean (SD), last value on treatment ([2]; 25 mg qd): 4.1 (0.3) mmol/l
Sodium, mean (SD), last value on treatment ([2]; 25 mg qd): 139 (2) mmol/l
Total cholesterol, mean (SD), last value on treatment ([2]; 25 mg qd): 174 (13) mg/dL
Triglycerides, mean (SD), last value on treatment ([2]; 25 mg qd): 89 (26) mg/dL
Calcium, mean (SD), last value on treatment ([2]; 100 mg qd): 2.3 (0.1) mmol/l
HDL-cholesterol, mean (SD), last value on treatment ([2]; 100 mg qd): 37 (18) mg/dL
Potassium, mean (SD), last value on treatment ([2]; 100 mg qd): 4.5 (0.3) mmol/l
Sodium, mean (SD), last value on treatment ([2]; 100 mg qd): 139 (2) mmol/l
Total cholesterol, mean (SD), last value on treatment ([2]; 100 mg qd): 174 (11) mg/dL
Triglycerides, mean (SD), last value on treatment ([2]; 100 mg qd): 97 (27) mg/dL
Mean (SD) micturition day frequency ([3]; 2.5 mg qd, Day 1, day 07:00–18:59): 6.0 (1.2)
Mean (SD) micturition night frequency ([3]; 2.5 mg qd, Day 1, night 19:00–06:59): 3.7 (1.5)
Mean (SD) micturition day frequency ([3]; 2.5 mg qd, Day 8, day 07:00–18:59): 6.6 (1.8)
Mean (SD) micturition night frequency ([3]; 2.5 mg qd, Day 8, night 19:00–06:59): 3.7 (1.2)
Mean (SD) micturition day frequency ([3]; 2.5 mg qd, Day 9, day 07:00–18:59): 6.4 (1.9)
Mean (SD) micturition night frequency ([3]; 2.5 mg qd, Day 9, night 19:00–06:59): 3.4 (1.3)
Mean (SD) micturition day frequency ([3]; 10 mg qd, Day 1, day 07:00–18:59): 8.3 (1.7)
Mean (SD) micturition night frequency ([3]; 10 mg qd, Day 1, night 19:00–06:59): 3.8 (0.8)
Mean (SD) micturition day frequency ([3]; 10 mg qd, Day 8, day 07:00–18:59): 6.8 (1.6)
Mean (SD) micturition night frequency ([3]; 10 mg qd, Day 8, night 19:00–06:59): 4.0 (1.7)
Mean (SD) micturition day frequency ([3]; 10 mg qd, Day 9, day 07:00–18:59): 8.9 (1.7)
Mean (SD) micturition night frequency ([3]; 10 mg qd, Day 9, night 19:00–06:59): 3.7 (0.5)
Mean (SD) micturition day frequency ([3]; 25 mg qd, Day 1, day 07:00–18:59): 7.8 (2.6)
Mean (SD) micturition night frequency ([3]; 25 mg qd, Day 1, night 19:00–06:59): 4.3 (1.0)
Mean (SD) micturition day frequency ([3]; 25 mg qd, Day 8, day 07:00–18:59): 7.0 (1.6)
Mean (SD) micturition night frequency ([3]; 25 mg qd, Day 8, night 19:00–06:59): 4.8 (1.6)
Mean (SD) micturition day frequency ([3]; 25 mg qd, Day 9, day 07:00–18:59): 8.2 (2.0)
Mean (SD) micturition night frequency ([3]; 25 mg qd, Day 9, night 19:00–06:59): 4.1 (1.4)
Mean (SD) micturition day frequency ([3]; 100 mg qd, Day 1, day 07:00–18:59): 7.9 (2.4)
Mean (SD) micturition night frequency ([3]; 100 mg qd, Day 1, night 19:00–06:59): 3.6 (1.1)
Mean (SD) micturition day frequency ([3]; 100 mg qd, Day 8, day 07:00–18:59): 6.9 (1.5)
Mean (SD) micturition night frequency ([3]; 100 mg qd, Day 8, night 19:00–06:59): 4.7 (1.5)
Mean (SD) micturition day frequency ([3]; 100 mg qd, Day 9, day 07:00–18:59): 8.4 (2.5)
Mean (SD) micturition night frequency ([3]; 100 mg qd, Day 9, night 19:00–06:59): 3.7 (1.0)
Change in micturition frequency compared with placebo ([3]; controlled fluid intake conditions): no changes in urine volume or micturition frequency; also recorded: no changes to micturition frequency
